M18AAP inhibitor: PfM18AAP inhibitors, malaria aminopeptidase, primary screen, biochemical, QFRET, recombinant enzyme; inhibition, % at 7.35 µM; 290,000 tested, 1.2% active; H-Glu-NHMec fluorogenic cleavage; M18 aspartyl aminopeptidase (Plasmodium falciparum 3D7); AID 1822, 2009;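 active = inhibition above the campaign mean inhibition over all tested compounds plus 3 SD, cut at about 28% in these data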;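 note: 0% = plate median of test compound wells and 100% = 2 mM ZnCl2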
SENP1 inh: human SENP1 catalytic domain inhibitors, primary screen, biochemical, FRET, uHTS | Sentrin-specific protease 1 (Homo sapiens), Q9P0U3 | recombinant SENP1 catalytic domain, CyPet-SUMO1-YPet FRET cleavage | 360,000 tested, 0.21% active | inhibition, % at 10 µM;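 active = inhibition at least 30% at 10 µM, raw YFP signal under a set limit, fluorescence ratio 0.5 to 1.5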;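 note: 0% = enzyme with DMSO and 100% = no enzyme wells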
Target sequence (Q9P0U3 419-644 limits assumed): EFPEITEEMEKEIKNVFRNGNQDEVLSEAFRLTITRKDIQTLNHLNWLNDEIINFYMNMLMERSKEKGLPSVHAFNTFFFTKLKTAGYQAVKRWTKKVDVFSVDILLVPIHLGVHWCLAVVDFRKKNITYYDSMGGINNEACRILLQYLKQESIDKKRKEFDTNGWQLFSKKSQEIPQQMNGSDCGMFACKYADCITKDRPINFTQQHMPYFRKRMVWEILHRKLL
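System: Recombinant human SENP1 catalytic domain, His6-tagged | Incubation: Enzyme reaction for 50 min at room temperature, dark | Medium: Tris pH 8 with BME, BSA, NP40 and catalase | Also added: 25 nM SUMO1 FRET substrate | Compound: 10 µM single point, 0.5% DMSO | Measured by: FRET fluorescence in CFP and YFP emission channels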
HDAC3 inh: HDAC3 deacetylase inhibitors, primary screen, biochemical, fluorescence, cell-free homogeneous; Histone deacetylase 3 (Homo sapiens), O15379; recombinant HDAC3, fluorogenic peptide/trypsin coupled; inhibition, % at 8.3 µM; 320,000 tested, 0.15% active; in the data active = inhibition above about 26%, passing the limit was not always enough; inconclusive = no clear call, values can overlap the other calls
FXN GAA850 act: FXN promoter activators, primary screen, cell-based, luciferase luminescence, HEK293 lucGAA850; activation, % at 6 µM; HEK293 lucGAA850 FXN promoter luciferase reporter, 24 h; percent of 10 µM SAHA response; AID 540364, 2011; 360,000 tested, 0.56% active;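 active = activation above the average of all compounds screened plus 3 SD, cutoff fixed separately per campaign, cut at about 7.5% in these data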;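 note: 0% = DMSO wells and 100% = 10 µM SAHA wells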
Fh CTSL1 inh: Fasciola hepatica cathepsin L1 inhibitors, primary screen, counter-screen for PFM18AAP inhibitor project, biochemical, QFRET, fluorogenic peptide substrate; recombinant F. hepatica cathepsin L1, Z-Leu-Arg-MCA fluorescence; inhibition, % at 5.96 µM; 300,000 tested, 0.49% active;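 active = inhibition above the mean of all tested compounds plus 3 SD, set per screening campaign, cut at about 17% in these data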;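 note: 0% = plate median of test compound wells and 100% = 1 µM Z-Phe-Ala-diazomethylketone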
AHR act: AHR activators, primary screen, cell-based, luminescence, luciferase reporter, human; Aryl hydrocarbon receptor (Homo sapiens), P35869; AHR-responsive luciferase reporter cells; activation, % at 5 µM; 320,000 tested, 2.5% active; AID 2796, 2010; in the data active = activation above about 47%;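 note: 0% = vehicle wells and 100% = reference agonist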
Active calls of the source: *; ? = inconclusive; / = no result given. This is a sample that favours compounds with a hit; in the whole collection about 4.2% have one here.

SMILES	M18AAP inhibitor	SENP1 inh	HDAC3 inh	FXN GAA850 act	Fh CTSL1 inh	AHR act
CCOc1ccc2nc(NC(=S)N(C)C)sc2c1	-45.0	0.1	9.7	4.7	-1.5	-4.2
Cc1[nH]c(=O)c(C#N)c2c1COC(C)(C)C2	-0.3	-0.2	-2.6	1.4	1.6	0.5
CCOc1ccc(NC(=O)CC2SC(=O)N(c3ccccc3)C2=O)cc1 (stereo unspecified)	3.1	1.1	39.7*	-0.1	4.0	-0.9
O=C1CN(C(=O)/C=C/c2cccc(Cl)c2)c2ccccc2N1	-2.7	3.3	0.0	3.2	-1.4	7.1
COc1ccc2ccccc2c1/C=N/NC(=O)c1cccc(C)c1	/	1.3	-5.2	-0.7	17.6*	17.9
NS(=O)(=O)c1cccc(NC(=O)CC(NC(=O)c2ccccc2Cl)c2ccccc2)c1 (stereo unspecified)	1.6	1.1	-1.7	1.0	0.0	1.9
C=CCC(NC(=O)N(C)C)(C(C)=O)C(=O)OC (stereo unspecified)	/	0.6	/	/	/	/
O=C(NN=Cc1c(O)ccc2ccccc12)c1ccncc1	/	-29.4	/	-10.5	/	/
COc1ccc(-c2nnc(N3CCOCC3)c3ccccc23)cc1	0.8	-1.6	6.4	-0.6	19.1*	-0.6
CN(C)c1ccc(N=Cc2nc(-c3ccccc3)oc2OC(=O)c2cccc(Br)c2)cc1	10.9	-27.1	8.3	4.7	23.8*	22.6
O=C(c1ccc2nc(-c3ccco3)c(-c3ccco3)nc2c1)N1CCN(c2ccccc2)CC1	14.9	-24.0	/	-0.7	3.2	-0.1
COC(=O)C1=C(C)N(c2ccc(OC)c(OC)c2)C(=O)C1	0.0	0.5	9.4	-4.4	19.6*	1.6
CCOC(=O)c1c(NC(=O)CSc2nc3ccc(C)cc3[nH]2)sc2c1CC(C)(C)NC2(C)C	/	-24.5	4.3	0.4	5.5	20.3
Cn1c(N)c(C(=O)/C=C/c2ccccc2)c(=O)[nH]c1=O	2.7	-34.2	/	5.9	0.5	47.3*
CCN(Cc1nc(-c2ccc(OC)cc2)no1)C(=O)c1ccoc1C	0.8	3.8	-2.2	2.6	-0.8	-4.4
O=[N+]([O-])c1ccc(/C=N\NS(=O)(=O)c2ccc(F)cc2)o1	14.3	-1.3	3.1	1.6	20.1*	2.4
Cc1cccc(C(=O)NC(=S)NNC(=O)c2ccc(Cl)cc2)c1	-5.9	0.6	6.0	-1.1	2.2	1.8
COc1ccc(OCC(=O)N2c3ccccc3CC2C)c([N+](=O)[O-])c1 (stereo unspecified)	/	1.5	8.1	0.3	/	11.9
CCCCC/C=C\C[C@H](O)/C=C/c1cccc(C[C@H](O)CCCCO)n1	-7.2	-18.4	5.4	1.1	40.6*	-1.3
O=C(Nc1cc2c3c(c1)CC(=O)N3CCC2)c1ccc(F)cc1	/	0.3	2.0	2.5	-2.7	47.0*
COc1ccc(Br)cc1C1CC(=O)N2CN(Cc3ccccc3)CSC2=C1C#N (stereo unspecified)	21.9	-8.8	32.1*	0.6	-0.5	0.6
Cc1cc(C)nc(SCC(=O)c2c(N)n(C)c(=O)n(C)c2=O)n1	4.2	-1.7	2.5	3.3	1.9	50.1*
O=C(Nc1ccc(S(=O)(=O)NCc2ccccc2)cc1)Nc1ccc2c(c1)OCO2	-3.1	0.3	1.7	-1.3	1.0	51.8*
CCOC(=O)[C@@H]1[C@H]2COc3ccc(Br)cc3[C@H]2N2C(=O)N(c3ccc(C(F)(F)F)cc3)C(=O)[C@]12C	/	0.2	-1.3	-1.8	/	-0.1
O=C1c2ccccc2CCC12OC2c1ccc([N+](=O)[O-])cc1 (stereo unspecified)	/	1.6	/	-0.7	/	/
Cc1ccc2cccc(NC(=S)NC(=O)c3ccccc3)c2n1	2.8	-8.3	-0.3	6.2	1.7	56.1*
COc1ccc(S(=O)(=O)Nc2ccccc2SC)cc1C	1.4	1.5	5.6	0.7	6.1	0.2
COc1cc(C)nc(NS(=O)(=O)c2ccccc2)n1	2.2	2.3	8.7	-0.6	2.0	2.0
Cc1ccc(Cl)cc1-c1cc(C(=O)NCC2CCCCC2)[nH]n1	/	0.6	/	1.3	/	/

Screening data as filed in PubChem.
